Yeast lifespan up – extends the lifespan of yeast; 130,000 tested, 0.68% active; S. cerevisiae growth with nicotinamide, OD615; deaD strain in restrictive glucose medium; inhibition of the nicotinamide effect, % at 10 µM;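 active = inhibition above a set limit, placed 3 SD over the median of all compounds, cut at about 26% in these data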;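 also: 0% = nicotinamide-treated wells and 100% = cells grown without nicotinamide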
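System: DeaD-strain S. cerevisiae / Buffer or medium: CSMM-D, restrictive glucose (dextrose) synthetic minimal medium / Probe or stimulus: nicotinamide, 1.5 mM, co-present with compound / Compound: one concentration, 10 µM, DMSO 0.25% / Incubation: 48 h compound exposure at 30 °C, humidified / Technique: optical density (absorbance) at 615 nm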
Phagocyt inh – inhibitors of macrophage phagocytosis. J774A.1 macrophage IgG-bead phagocytosis, imaging. inhibition, % at 5 µM. 110,000 tested, 0.07% active;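 active = inhibition above the mean of the plate negative controls plus 5 SD, cut at about 13% in these data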;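 also: phagocytic index as fraction of beads internalized from green versus red external bead signal; plate controls were DMSO negative control for no effect and cytochalasin-D positive control for full effect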
MRP reversal – reverses drug resistance mediated by MRP; H69AR cells + 2 uM doxorubicin, CellTiter-Glo, 72 h; AID 602; 85,000 tested, 0.04% active; differential viability (reversal), % at 10 µM;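 active = viability drop by adding the cancer drug above about 55%, with treated viability meeting a 40% cutoff, limit read from the data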;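 also: viability without doxorubicin minus viability with 2 µM doxorubicin for each compound; larger differential means the compound sensitizes cells more to doxorubicin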
sdo1 growth – restores growth of sdo1-depleted yeast; S. cerevisiae sdo1-depleted JHY4D growth rescue, OD600 30 h; active compounds read high; pdr5 snq2 efflux-pump mutant strain; z-score at 10 µM; 140,000 tested, 0.21% active; AID 817;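 active = z-score above 3 at both the 24 hr and the 30 hr optical density reads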;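 also: z-score against mean and SD of all compound wells on the same plate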
MRP1 act – activators of MRP-1; 140,000 tested, 0.61% active; H69AR cells + doxorubicin, viability rescue, CellTiter-Glo; AID 799; viability increase, % at 10 µM;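 active = viability gain under doxorubicin at or above a set limit, the compound median plus 3 SD, cut at about 4.7% in these data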;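 also: MRP-1 overexpressing cells given doxorubicin 25 µM after compound pretreatment; 18-22 h compound pretreatment then 72 h with doxorubicin before readout; 0% = doxorubicin-only wells and 100% = vehicle-treated cells without doxorubicin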
Yeast growth inh – chemicals that inhibit yeast BB579 growth in restrictive medium (lifespan-shortening candidates). S. cerevisiae BB579 growth, OD615, 48 h. inhibition, % at 10 µM. 140,000 tested, 0.51% active. AID 804;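 active = inhibition above a set limit, 3 SD over the mean compound inhibition, cut at about 44% in these data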
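Test system: DeaD yeast strain BB579 / Buffer or medium: restrictive glucose-based CSMM-D medium / Doses: single 10 µM dose / Schedule: 4 h cell preincubation, 48 h compound exposure, 30 °C humidified / Technique: culture absorbance at 615 nm / Controls: amphotericin B positive control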
* hit, by the source's call; [ ] = dose if it differs, or a comment. Rows were chosen to be rich in hits. Some 2.1% of all compounds tested hit in one or more screens of this group.

For Cc1nc(NC(=O)c2cc3c(C)nn(-c4ccccc4)c3s2)sc1C(=O)Nc1ccccc1 the results were Yeast lifespan up -19, Phagocyt inh 0, sdo1 growth -0.46, MRP1 act -4 and Yeast growth inh -22.
`O=C(Nc1ccccn1)c1cc2ccccc2o1` gave MRP reversal -19, sdo1 growth 1.6, MRP1 act -5 and Yeast growth inh 12.
`CC/C(=N\NC(=O)C(N)=O)c1ccccc1O` gave Yeast lifespan up 4, Phagocyt inh 0, sdo1 growth 0.7, MRP1 act 5.1* and Yeast growth inh -34.
Screening COC(=O)/C(=C1/Oc2ccc(C(C)(C)C)cc2S1)C(F)(F)F returned Yeast lifespan up 9, Phagocyt inh -8, sdo1 growth 0.01, MRP1 act 2 and Yeast growth inh -48.
Screening CC(C)c1ccc(C(CC(=O)c2ccc(Cl)cc2)C(=O)O)cc1 (configuration not stated) returned Yeast lifespan up 15, sdo1 growth 1.1, MRP1 act -1 and Yeast growth inh -36.
CSC1=NSC2=NC(=O)/C(=C/c3coc4ccccc4c3=O)C(=N)N12 was read as Yeast lifespan up 8, Phagocyt inh -4, sdo1 growth 0.26, MRP1 act -2 and Yeast growth inh 68*.
Cn1c2c(c(O)c(-c3ccccc3)c1=O)C(=O)CC(C)(C)C2 was read as Yeast lifespan up -1, Phagocyt inh -3, sdo1 growth -0.12, MRP1 act 0 and Yeast growth inh -37.
`NNC(=O)CNC(c1ccccc1)c1cc(Br)ccc1NC(=O)c1ccc(Br)cc1` (configuration not stated) gave Yeast lifespan up 1, Phagocyt inh -6, sdo1 growth 0.44, MRP1 act 0 and Yeast growth inh 2.
CC(C)Cc1nnc(NS(=O)(=O)c2ccc(Cl)cc2)s1 was read as Yeast lifespan up 26*, Phagocyt inh 0, MRP reversal 4, sdo1 growth 0.61, MRP1 act 0 and Yeast growth inh -18.
O=c1nc2ccccc2c(NS(=O)(=O)c2ccc(Cl)cc2)n1-c1ccccc1 was read as Yeast lifespan up -8, sdo1 growth -0.12, MRP1 act 0 and Yeast growth inh -38.
For CCOc1ccc(OCC(=O)c2c(O)c3ccccc3oc2=O)cc1 the results were Yeast lifespan up 44*, Phagocyt inh 0, MRP reversal -2, sdo1 growth 0.3, MRP1 act -2 and Yeast growth inh -10.
Screening CC(C)(C)OC(=O)[C@H]1[C@H](c2ccc([N+](=O)[O-])cc2)C2(C(=O)c3ccccc3C2=O)C2c3ccccc3C=NN21 (some centres not stated) returned Yeast lifespan up 43*, Phagocyt inh 9, sdo1 growth 0.4, MRP1 act 1 and Yeast growth inh -15.
`CNC(=O)c1ccc(OCc2ccccc2)c(OC)c1` gave Yeast lifespan up -9, Phagocyt inh 3, MRP reversal 8, sdo1 growth 0.22, MRP1 act -2 and Yeast growth inh -3.
`COC(=O)c1sc(NC(=O)c2oc3ccccc3c2C)nc1C` gave Yeast lifespan up -18, Phagocyt inh 0, MRP reversal -9, sdo1 growth 0.75, MRP1 act -4 and Yeast growth inh -10.
Screening CCNc1oc(-c2cccc3ccccc23)nc1C#N returned Yeast lifespan up -7, Phagocyt inh 2, MRP reversal 7, sdo1 growth -1.2, MRP1 act 7.3* and Yeast growth inh -34.
For Cc1nc2ccccc2c2nc3ccccc3n12 the results were Yeast lifespan up -19, Phagocyt inh 0, MRP reversal -1, sdo1 growth -1.7, MRP1 act 0 and Yeast growth inh 92*.
O=C(Cn1nc(-c2ccccc2)c2ccccc2c1=O)Nc1cccnc1 was read as Yeast lifespan up -7, Phagocyt inh -1, MRP reversal 16, sdo1 growth 0.25, MRP1 act -2 and Yeast growth inh -40.
Screening CCOC(=O)CS(=O)(=O)c1nc(-c2ccc(F)cc2)cc(C(F)(F)F)n1 returned Yeast lifespan up 67*, Phagocyt inh -1, MRP reversal 2, sdo1 growth -1.5, MRP1 act -3 and Yeast growth inh -44.
COc1cc(C(C[N+](=O)[O-])c2c(-c3ccccc3)cc3ccccn23)cc(OC)c1OC (configuration not stated) was read as Yeast lifespan up 78*, Phagocyt inh 0, MRP reversal -5, sdo1 growth -0.3, MRP1 act -3 and Yeast growth inh -53.
Screening O=C(Oc1ccc(=O)n(-c2ccccc2)n1)c1ccc(Cl)cc1 returned Yeast lifespan up 51*, sdo1 growth -0.34, MRP1 act 1 and Yeast growth inh -34.
Screening CCc1ccc2c(c1)C1(NN=C(c3ccc(C)cc3)S1)C(=O)N2 (configuration not stated) returned MRP reversal -2, sdo1 growth -0.17, MRP1 act -8 and Yeast growth inh 96*.
Screening Cc1cccc(-n2ncc3c(NCc4ccc5c(c4)OCO5)ncnc32)c1 returned Yeast lifespan up -19, Phagocyt inh 5, MRP reversal 0, sdo1 growth -1.8, MRP1 act 1 and Yeast growth inh -15.
For COc1ccc2c(=O)c3c(=O)n(Cc4ccco4)c(-c4ccc(C)cc4)nc3oc2c1 the results were Yeast lifespan up 47*, Phagocyt inh -2, MRP reversal -9, sdo1 growth -1.2, MRP1 act -4 and Yeast growth inh -38.
For Cc1ccnc(N=Cc2c(O)ccc3oc4c(c23)CCCC4)c1 the results were Yeast lifespan up 45*, Phagocyt inh -7, sdo1 growth -0.32, MRP1 act -2 and Yeast growth inh -54.
COc1ccc(CCNC(=O)CCc2ccc(S(=O)(=O)NCC(C)C)cc2)cc1 was read as Yeast lifespan up 1, Phagocyt inh -2, sdo1 growth 0.7, MRP1 act 0 and Yeast growth inh -12.
For Cc1c(C(=O)OC2CCC(C)CC2)[nH]c2c1C(=O)CCC2 (configuration not stated) the results were Yeast lifespan up -4, Phagocyt inh 0, MRP reversal 25, sdo1 growth -1.1, MRP1 act 5.2* and Yeast growth inh 1.
For CC(C)Cn1c2c(c(O)c(C(=O)Nc3ccc(F)cc3)c1=O)CCCC2 the results were Yeast lifespan up -10, Phagocyt inh -1, MRP reversal -9, sdo1 growth -0.31, MRP1 act 6.3* and Yeast growth inh -28.
`C=CCN(C(=O)Nc1ccc(F)cc1)C1CC(=O)N(c2ccc(OC)cc2)C1=O` (configuration not stated) gave Yeast lifespan up -5, Phagocyt inh 1, MRP reversal -11, sdo1 growth 1.2, MRP1 act 2 and Yeast growth inh -6.
`Cc1ccc(Cn2c(SCC(=O)N/N=C/c3ccc(C)o3)nc3ccccc32)cc1` gave Yeast lifespan up -8, sdo1 growth -1.1, MRP1 act 4.7* and Yeast growth inh -72.

Bioassay records from PubChem BioAssay.
